From ChEMBL document CHEMBL5696442, “Discovery of type II inhibitors of TGFβ-activated kinase 1 (TAK1) and mitogen-activated protein kinase kinase kinase kinase 2 (MAP4K2)” (J Med Chem, 2015)

Key:
Type in all cases: cell-based
[1] = target: T1, Serine/threonine-protein kinase TAO1 (Homo sapiens) (UniProt Q7L7X3); experiment: Inhibition of TAO1 Lys2 labeling site in human A-375 cells at 0.5 uM by KiNativ Profiling analysis relative to control
T1 sequence (whole entry): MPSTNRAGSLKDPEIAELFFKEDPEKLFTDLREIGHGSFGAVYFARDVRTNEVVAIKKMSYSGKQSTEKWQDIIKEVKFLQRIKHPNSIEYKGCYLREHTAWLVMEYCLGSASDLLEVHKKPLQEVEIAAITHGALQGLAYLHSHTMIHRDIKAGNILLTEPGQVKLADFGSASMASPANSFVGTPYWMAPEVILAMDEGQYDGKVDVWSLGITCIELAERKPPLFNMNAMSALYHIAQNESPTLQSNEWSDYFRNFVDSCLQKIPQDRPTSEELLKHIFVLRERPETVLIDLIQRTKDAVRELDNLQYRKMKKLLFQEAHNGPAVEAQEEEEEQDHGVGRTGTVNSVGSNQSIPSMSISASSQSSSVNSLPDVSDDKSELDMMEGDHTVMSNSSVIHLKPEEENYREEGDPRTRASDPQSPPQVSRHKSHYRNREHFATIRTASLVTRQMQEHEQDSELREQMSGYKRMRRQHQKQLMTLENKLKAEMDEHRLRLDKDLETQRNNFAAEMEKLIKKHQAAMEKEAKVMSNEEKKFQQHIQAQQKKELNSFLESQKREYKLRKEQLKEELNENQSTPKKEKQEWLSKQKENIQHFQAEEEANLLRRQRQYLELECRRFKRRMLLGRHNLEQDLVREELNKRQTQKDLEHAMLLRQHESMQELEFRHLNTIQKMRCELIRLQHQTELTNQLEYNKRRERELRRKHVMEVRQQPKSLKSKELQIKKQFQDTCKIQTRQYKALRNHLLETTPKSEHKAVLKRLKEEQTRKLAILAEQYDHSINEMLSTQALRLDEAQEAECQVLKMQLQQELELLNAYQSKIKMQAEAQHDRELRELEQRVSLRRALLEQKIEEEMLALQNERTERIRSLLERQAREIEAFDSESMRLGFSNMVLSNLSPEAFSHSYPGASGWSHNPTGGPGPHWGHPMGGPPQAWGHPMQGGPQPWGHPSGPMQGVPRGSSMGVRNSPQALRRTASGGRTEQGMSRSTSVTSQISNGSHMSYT

[2] = target: T2, Phosphatidylinositol 5-phosphate 4-kinase type-2 alpha (Homo sapiens) (UniProt P48426); experiment: Inhibition of PIP4K2A ATP labeling site in human A-375 cells at 5 uM by KiNativ Profiling analysis relative to control
T2 sequence (whole entry): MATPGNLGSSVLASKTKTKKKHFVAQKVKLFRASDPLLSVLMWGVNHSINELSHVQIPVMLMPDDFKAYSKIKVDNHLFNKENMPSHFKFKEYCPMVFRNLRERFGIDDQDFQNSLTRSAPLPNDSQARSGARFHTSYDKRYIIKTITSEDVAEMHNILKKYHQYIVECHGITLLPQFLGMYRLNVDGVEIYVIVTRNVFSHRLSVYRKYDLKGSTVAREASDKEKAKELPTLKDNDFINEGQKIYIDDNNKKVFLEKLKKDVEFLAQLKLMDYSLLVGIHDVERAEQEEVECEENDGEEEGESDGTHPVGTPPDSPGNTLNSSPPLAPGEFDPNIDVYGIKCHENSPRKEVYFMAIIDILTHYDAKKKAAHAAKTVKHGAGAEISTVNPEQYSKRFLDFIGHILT

[3] = target: Serine/threonine-protein kinase WNK2 (Homo sapiens) (UniProt Q9Y3S1); experiment: Inhibition of Wnk2 Lys2 labeling site in human A-375 cells at 5 uM by KiNativ Profiling analysis relative to control
[4] = target: T3, Serine/threonine-protein kinase Nek9 (Homo sapiens) (UniProt Q8TD19); experiment: Inhibition of NEK9 Lys1 labeling site harbouring TEDDSLVVWKEVDLTR in human A-375 cells at 0.05 uM by KiNativ Profiling analysis relative to control
T3 sequence (whole entry): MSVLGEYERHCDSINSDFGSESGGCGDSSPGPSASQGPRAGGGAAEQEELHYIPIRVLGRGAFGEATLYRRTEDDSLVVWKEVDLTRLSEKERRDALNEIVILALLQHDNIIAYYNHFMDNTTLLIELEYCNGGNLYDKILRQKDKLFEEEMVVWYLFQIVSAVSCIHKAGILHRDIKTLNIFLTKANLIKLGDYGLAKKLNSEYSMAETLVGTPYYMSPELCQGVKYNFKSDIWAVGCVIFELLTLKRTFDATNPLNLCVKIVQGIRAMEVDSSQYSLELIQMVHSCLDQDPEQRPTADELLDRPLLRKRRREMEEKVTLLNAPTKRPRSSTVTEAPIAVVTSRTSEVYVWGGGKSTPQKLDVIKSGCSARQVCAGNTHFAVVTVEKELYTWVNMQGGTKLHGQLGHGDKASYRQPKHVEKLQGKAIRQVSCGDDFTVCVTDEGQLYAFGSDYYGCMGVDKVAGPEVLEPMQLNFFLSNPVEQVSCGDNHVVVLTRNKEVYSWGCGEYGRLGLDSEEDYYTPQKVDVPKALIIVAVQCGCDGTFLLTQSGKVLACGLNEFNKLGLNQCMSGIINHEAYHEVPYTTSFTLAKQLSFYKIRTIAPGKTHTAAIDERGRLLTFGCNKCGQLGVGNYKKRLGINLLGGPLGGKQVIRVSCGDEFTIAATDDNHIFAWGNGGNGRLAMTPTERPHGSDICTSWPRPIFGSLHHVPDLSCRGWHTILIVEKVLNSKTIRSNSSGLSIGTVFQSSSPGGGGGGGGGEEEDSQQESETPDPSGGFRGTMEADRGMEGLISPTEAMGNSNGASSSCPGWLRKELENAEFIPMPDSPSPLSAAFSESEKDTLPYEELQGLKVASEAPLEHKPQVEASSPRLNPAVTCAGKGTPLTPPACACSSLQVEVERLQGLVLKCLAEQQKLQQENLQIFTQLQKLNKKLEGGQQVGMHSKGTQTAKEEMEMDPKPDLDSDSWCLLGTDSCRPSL

[5] = target: RAC-beta serine/threonine-protein kinase (Homo sapiens) (UniProt P31751); experiment: Inhibition of AKT2 ATP Loop labeling site in human A-375 cells at 0.05 uM by KiNativ Profiling analysis relative to control
[6] = target: Tyrosine-protein kinase Fer (Homo sapiens, UniProt P16591); experiment: Inhibition of FER Lys1 labeling site harbouring TSVAVKTCKEDLPQELKin human A-375 cells at 0.5 uM by KiNativ Profiling analysis relative to control
[7] = target: Ribosomal protein S6 kinase alpha-3 (Homo sapiens) (UniProt P51812); experiment: Inhibition of RSK2 domain2 Protein Kinase Domain in human A-375 cells at 5 uM by KiNativ Profiling analysis relative to control
Outline: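 Live A375 melanoma cells treated with compound at 5 or 0.5 μM, then lysed. Lysate kinases were labeled with a lysine-reactive ATP or ADP-biotin probe. Inhibition was read as protection of labeling sites from the probe.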

Chain of RAC-beta serine/threonine-protein kinase (Homo sapiens) (P31751 whole entry): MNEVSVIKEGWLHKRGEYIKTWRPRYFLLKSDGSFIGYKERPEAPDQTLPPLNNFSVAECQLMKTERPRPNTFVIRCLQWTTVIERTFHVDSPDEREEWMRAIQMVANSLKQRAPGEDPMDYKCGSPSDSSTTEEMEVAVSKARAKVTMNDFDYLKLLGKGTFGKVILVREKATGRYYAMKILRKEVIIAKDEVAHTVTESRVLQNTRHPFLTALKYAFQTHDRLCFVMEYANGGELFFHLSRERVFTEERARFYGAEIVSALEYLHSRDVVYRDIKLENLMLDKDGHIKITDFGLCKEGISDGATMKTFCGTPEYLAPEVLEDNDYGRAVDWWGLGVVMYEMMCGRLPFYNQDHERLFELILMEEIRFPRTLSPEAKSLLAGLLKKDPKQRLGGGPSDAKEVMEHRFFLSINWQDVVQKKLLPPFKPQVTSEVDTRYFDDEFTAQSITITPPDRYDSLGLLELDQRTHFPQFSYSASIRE
Chain of Serine/threonine-protein kinase WNK2 (Homo sapiens) (Q9Y3S1 whole entry): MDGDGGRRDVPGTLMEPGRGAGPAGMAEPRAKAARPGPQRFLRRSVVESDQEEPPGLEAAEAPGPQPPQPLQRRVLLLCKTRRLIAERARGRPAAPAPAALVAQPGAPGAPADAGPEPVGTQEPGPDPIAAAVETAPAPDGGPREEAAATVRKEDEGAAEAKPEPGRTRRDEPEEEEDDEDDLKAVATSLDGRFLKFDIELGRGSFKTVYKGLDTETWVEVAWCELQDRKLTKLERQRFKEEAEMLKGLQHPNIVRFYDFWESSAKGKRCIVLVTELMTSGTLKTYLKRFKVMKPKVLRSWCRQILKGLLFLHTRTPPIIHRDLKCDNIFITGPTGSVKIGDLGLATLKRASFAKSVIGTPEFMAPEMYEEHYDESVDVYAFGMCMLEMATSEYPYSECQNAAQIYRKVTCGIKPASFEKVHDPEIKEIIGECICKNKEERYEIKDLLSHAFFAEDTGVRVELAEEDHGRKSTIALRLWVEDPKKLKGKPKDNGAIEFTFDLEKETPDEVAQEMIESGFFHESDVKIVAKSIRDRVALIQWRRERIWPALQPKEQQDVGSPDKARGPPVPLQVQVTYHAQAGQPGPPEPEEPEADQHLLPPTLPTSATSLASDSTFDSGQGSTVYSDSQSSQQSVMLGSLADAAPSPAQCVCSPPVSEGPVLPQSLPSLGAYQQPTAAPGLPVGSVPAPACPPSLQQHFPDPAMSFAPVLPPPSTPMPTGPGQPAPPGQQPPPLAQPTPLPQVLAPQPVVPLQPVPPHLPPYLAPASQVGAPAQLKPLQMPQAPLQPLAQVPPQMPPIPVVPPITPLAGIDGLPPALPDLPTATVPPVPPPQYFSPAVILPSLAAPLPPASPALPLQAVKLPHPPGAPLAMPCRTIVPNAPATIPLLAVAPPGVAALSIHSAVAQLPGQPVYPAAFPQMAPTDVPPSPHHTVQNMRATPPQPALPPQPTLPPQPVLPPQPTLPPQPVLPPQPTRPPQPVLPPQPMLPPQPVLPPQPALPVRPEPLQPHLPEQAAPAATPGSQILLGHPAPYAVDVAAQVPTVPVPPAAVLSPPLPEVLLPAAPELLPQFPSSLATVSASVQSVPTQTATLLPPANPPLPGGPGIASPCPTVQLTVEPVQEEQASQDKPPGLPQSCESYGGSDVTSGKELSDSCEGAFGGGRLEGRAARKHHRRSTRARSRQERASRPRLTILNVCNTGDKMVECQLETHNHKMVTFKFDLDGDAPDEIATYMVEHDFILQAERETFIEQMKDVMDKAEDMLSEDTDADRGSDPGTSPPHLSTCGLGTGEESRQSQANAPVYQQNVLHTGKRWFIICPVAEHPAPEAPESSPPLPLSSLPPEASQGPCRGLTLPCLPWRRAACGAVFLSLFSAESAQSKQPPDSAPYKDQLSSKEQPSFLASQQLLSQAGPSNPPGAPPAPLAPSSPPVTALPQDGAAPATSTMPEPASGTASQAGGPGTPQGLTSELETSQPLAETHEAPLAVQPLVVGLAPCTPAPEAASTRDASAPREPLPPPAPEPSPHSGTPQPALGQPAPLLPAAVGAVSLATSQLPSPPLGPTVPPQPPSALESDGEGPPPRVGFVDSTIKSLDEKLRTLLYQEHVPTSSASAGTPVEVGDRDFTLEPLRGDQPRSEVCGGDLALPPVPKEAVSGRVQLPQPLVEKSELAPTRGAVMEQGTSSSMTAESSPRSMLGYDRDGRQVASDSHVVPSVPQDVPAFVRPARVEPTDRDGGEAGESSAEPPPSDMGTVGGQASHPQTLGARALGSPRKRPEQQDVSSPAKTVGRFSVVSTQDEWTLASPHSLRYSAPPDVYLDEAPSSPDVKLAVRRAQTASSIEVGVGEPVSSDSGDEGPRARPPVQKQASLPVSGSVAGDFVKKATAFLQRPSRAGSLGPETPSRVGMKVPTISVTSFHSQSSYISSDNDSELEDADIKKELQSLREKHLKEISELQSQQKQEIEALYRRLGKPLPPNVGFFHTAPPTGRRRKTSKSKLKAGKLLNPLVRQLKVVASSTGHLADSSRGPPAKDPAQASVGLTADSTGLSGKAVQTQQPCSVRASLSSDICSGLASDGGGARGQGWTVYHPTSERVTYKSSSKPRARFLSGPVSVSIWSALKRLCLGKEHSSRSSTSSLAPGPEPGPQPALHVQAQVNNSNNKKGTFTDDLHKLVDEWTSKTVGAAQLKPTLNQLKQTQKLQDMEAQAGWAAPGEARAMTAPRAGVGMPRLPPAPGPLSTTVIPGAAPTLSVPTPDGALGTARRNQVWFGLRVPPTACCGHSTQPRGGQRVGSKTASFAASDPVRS
Chain of Ribosomal protein S6 kinase alpha-3 (Homo sapiens) (P51812 whole entry, the tested form may be a part): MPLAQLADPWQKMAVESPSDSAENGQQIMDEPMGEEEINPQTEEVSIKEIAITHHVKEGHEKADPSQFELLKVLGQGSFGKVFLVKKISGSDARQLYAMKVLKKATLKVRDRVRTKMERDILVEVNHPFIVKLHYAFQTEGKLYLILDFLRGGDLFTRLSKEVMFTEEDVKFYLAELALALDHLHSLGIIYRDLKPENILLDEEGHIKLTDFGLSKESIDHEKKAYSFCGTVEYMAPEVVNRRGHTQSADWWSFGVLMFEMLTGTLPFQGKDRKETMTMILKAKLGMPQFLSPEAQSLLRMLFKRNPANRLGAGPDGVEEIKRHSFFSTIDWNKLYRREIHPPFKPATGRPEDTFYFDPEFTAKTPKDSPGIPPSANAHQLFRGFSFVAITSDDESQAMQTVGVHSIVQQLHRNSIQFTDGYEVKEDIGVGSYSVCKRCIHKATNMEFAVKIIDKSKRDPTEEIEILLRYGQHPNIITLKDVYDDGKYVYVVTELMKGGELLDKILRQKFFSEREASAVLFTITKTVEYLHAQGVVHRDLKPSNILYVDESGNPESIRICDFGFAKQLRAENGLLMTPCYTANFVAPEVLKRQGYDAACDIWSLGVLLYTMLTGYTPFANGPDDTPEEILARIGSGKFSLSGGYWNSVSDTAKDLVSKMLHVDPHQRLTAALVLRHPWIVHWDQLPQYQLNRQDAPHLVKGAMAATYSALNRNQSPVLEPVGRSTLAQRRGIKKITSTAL
Chain of Tyrosine-protein kinase Fer (P16591 whole entry, looked up, the tested form may be a part): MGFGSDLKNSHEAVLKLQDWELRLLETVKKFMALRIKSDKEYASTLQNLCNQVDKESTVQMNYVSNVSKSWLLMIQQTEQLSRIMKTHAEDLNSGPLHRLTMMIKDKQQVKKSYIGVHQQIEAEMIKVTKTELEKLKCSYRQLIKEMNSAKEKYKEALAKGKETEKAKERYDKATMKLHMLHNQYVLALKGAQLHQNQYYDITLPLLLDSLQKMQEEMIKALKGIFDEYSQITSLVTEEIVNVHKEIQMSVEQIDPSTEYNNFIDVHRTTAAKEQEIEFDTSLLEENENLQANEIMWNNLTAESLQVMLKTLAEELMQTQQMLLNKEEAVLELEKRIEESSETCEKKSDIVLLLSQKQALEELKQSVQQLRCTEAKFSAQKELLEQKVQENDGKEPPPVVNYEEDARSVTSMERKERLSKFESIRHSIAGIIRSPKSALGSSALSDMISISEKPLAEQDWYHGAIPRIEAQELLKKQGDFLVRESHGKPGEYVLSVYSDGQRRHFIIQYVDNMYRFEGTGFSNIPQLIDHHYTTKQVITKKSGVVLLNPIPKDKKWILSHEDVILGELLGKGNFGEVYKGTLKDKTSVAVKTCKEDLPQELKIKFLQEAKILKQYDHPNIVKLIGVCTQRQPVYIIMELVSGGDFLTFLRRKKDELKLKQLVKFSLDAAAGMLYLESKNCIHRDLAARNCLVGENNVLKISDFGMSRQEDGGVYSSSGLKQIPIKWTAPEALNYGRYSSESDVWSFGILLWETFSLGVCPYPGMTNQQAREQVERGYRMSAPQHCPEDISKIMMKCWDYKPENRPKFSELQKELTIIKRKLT

CCN1CCN(Cc2ccc(NC(=O)c3ccc(C)c(/C=C/c4cnc5[nH]ccc5c4OC)c3)cc2C(F)(F)F)CC1
inhibition [1]: 6.6%
inhibition [2]: 4.7%
inhibition [3]: 14.3%
inhibition [4]: -2.6%
inhibition [5]: 20.9%
inhibition [6]: 23.3%
inhibition [7]: 33.3%

CCN1CCN(Cc2ccc(NC(=O)c3ccc(C)c(Oc4ccnc5[nH]ccc45)c3)cc2C(F)(F)F)CC1
inhibition [1]: -5.6%
inhibition [2]: 0.9%
inhibition [3]: -5.5%
inhibition [4]: 18.9%
inhibition [5]: -3.9%
inhibition [6]: 88.5%
inhibition [7]: 0.4%
